Measured values pooled from the literature.
Each line is one published result; the experiments were not run side by side.
Target: Phosphatidylinositol 4,5-bisphosphate 3-kinase catalytic subunit delta isoform (PIK3CD, Homo sapiens, UniProt O00329)
Sequence (O00329 1-1044, as in one of the studies): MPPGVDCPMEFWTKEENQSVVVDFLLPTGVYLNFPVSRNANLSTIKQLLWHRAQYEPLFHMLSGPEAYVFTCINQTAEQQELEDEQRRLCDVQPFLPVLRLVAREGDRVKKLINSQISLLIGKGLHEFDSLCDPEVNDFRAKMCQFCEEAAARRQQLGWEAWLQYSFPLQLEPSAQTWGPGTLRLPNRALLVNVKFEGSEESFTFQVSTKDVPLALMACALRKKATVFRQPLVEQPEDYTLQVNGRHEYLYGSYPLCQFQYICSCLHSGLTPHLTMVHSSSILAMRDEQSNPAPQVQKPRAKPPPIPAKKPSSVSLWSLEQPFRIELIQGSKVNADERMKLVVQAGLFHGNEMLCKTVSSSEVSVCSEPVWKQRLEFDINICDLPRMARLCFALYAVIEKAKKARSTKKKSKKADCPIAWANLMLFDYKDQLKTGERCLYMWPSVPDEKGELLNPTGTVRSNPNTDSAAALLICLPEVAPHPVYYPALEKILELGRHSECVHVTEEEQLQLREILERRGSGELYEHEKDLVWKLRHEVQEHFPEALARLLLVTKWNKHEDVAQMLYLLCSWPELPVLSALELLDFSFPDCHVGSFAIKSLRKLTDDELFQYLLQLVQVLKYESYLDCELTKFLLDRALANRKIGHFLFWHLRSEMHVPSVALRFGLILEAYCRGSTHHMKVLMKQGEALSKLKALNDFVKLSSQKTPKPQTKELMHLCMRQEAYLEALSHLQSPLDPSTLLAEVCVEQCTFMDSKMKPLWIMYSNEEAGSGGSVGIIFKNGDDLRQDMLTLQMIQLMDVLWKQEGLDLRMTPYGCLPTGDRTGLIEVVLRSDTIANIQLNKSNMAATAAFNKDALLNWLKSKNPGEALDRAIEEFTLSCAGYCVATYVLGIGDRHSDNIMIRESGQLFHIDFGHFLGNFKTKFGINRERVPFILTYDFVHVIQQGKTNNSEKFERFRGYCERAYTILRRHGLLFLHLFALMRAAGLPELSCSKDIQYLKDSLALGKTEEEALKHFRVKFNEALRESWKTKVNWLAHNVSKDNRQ

Compound | test | setting | remaining binding
C[C@H](NC(=O)c1cnc2n1[C@](C)(Cc1ccc(C#N)cc1)C(=O)N2c1cc(Cl)c(F)c(Cl)c1)C(=O)NC1(c2ccccn2)CC1 | cell-free assay, competition with immobilised ligand | 1 µM | 95%
O=C(NCC1CCOCC1)c1n[nH]cc1NC(=O)c1c(F)cccc1F | binding, competition with immobilised ligand | 1 µM | 87%
c1cncc(-c2cccc(Nc3nccc(NC4CCCCC4)n3)c2)c1 | binding, competition with immobilised ligand | 10 µM | 88%
CCc1ccccc1C(=O)Nc1n[nH]c2c(C)c(F)c(C3C(C#N)=C(C)N(C)C(C)=C3C#N)cc12 | cell-free assay, competition with immobilised ligand | 1 µM | 90%
CN(c1nccc(-c2cnn3ncccc23)n1)C1CC1 | binding | 1 µM | 100%
O=C(c1ccc(Nc2ncc(Cl)c(-c3ccc(Cl)s3)n2)cc1)N1CCC(N2CCCC2)CC1 | binding, competition with immobilised ligand | 1 µM | 100%
N[C@H]1CCN(c2nccc(-c3cnn4ncccc34)n2)C1 | binding | 1 µM | 100%
CCN1CCN(Cc2ccc(C(=O)Nc3ccc(C)c(Oc4ccc5c(c4)CC(=O)N5)c3)cc2C(F)(F)F)CC1 | binding, competition with immobilised ligand | 1 µM | 100%
CN(C)c1ncc(F)c(-c2cnn3ncccc23)n1 | binding | 1 µM | 98%
Cc1cnc(Nc2ccc(C(=O)N3CCC(N4CCCC4)CC3)cc2)nc1-c1cc2ccccc2s1 | binding, competition with immobilised ligand | 1 µM | 90%
C=CC(=O)N1CCC(C(=O)NCC(=O)N2CCN(c3nc(-c4cnc(N)nc4C(F)F)nc(N4CCOCC4)n3)CC2)CC1 | binding, competition with immobilised ligand | 1 µM | 19%
CC1CCCN1c1nccc(-c2cnn3ncccc23)n1 (stereo not drawn) | binding | 1 µM | 100%
C[C@@H](c1ccc(-n2cnc3c(N)ncnc32)cc1)N1CCc2nn(C)c(Cc3ccccc3)c2C1=O | binding, competition with immobilised ligand | 0.1 µM | 61%
Cc1cc(-n2nc(Cc3cc(F)cc(C(F)(F)F)c3)nc2C)ccc1C(N)=O | cell-free assay, competition with immobilised ligand | 1 µM | 52%
COc1cnc(Nc2cccc(S(N)(=O)=O)c2)nc1N1CCN(c2ccccc2)CC1 | binding, competition with immobilised ligand | 1 µM | 81%
CC1=C(C#N)[C@@H](c2ccc3[nH]nc(C)c3c2)C(C#N)=C(c2ccc(Cl)cc2)N1 | cell-free assay, competition with immobilised ligand | 1 µM | 100%
c1cnn2ncc(-c3ccnc(N4CCC45COC5)n3)c2c1 | binding | 1 µM | 69%
CCOCCn1cc(C(=O)Nc2ccc(-n3nc(-c4cccnc4)cc3C(F)(F)F)cn2)ccc1=O | cell-free assay, competition with immobilised ligand | 1 µM | 100%
O=C(c1ccc(Nc2ncc(Cl)c(-c3cc4ccccc4s3)n2)cc1)N1CCC(N2CCCC2)CC1 | binding, competition with immobilised ligand | 1 µM | 71%
C[C@@H]1CCN(c2nccc(-c3cnn4ncccc34)n2)C1 | binding | 1 µM | 100%
CNC(=O)Nc1ccc2c(c1)[C@@]1(CC2)OC(=O)N(CC(=O)N(Cc2ccc(F)cc2)[C@@H](C)C(F)(F)F)C1=O | cell-free assay, competition with immobilised ligand | 1 µM | 100%
